The results in this text go back to ChEMBL document CHEMBL1127348, “3-Amino-5,5-dimethylhexanoic acid. Synthesis, resolution, and effects on carnitine acyltransferases” (J Med Chem, 1994).

The target of series [1] is T1, Carnitine O-palmitoyltransferase 1, liver isoform (Rattus norvegicus) (UniProt P32198).
T1 sequence (whole entry): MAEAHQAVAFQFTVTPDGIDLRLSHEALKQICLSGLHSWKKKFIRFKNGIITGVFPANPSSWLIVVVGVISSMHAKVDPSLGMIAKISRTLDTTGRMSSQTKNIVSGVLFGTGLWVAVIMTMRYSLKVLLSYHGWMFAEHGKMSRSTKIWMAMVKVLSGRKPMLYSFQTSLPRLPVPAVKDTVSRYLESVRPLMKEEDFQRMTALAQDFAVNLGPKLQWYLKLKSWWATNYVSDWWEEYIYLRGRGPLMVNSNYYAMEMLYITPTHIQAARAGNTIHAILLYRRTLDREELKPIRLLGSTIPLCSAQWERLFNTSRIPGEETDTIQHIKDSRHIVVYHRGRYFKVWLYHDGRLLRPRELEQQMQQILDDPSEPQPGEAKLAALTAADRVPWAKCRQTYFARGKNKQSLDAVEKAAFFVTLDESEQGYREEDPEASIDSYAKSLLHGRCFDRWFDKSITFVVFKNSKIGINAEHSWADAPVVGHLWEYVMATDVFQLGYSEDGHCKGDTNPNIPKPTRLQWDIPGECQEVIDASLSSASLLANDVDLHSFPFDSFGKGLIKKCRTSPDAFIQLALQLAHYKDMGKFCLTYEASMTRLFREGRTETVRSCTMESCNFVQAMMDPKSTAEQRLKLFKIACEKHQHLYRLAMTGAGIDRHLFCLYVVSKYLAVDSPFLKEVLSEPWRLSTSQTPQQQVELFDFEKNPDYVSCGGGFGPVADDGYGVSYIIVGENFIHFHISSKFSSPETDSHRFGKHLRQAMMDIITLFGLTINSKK
The experiment in a line: Percent inhibition was measured on rat liver carnitine palmitoyltransferase at 5 uM.

Series [2] deals with T2, Carnitine O-palmitoyltransferase 2, mitochondrial (Rattus norvegicus, UniProt P18886).
T2 sequence (P18886 whole entry): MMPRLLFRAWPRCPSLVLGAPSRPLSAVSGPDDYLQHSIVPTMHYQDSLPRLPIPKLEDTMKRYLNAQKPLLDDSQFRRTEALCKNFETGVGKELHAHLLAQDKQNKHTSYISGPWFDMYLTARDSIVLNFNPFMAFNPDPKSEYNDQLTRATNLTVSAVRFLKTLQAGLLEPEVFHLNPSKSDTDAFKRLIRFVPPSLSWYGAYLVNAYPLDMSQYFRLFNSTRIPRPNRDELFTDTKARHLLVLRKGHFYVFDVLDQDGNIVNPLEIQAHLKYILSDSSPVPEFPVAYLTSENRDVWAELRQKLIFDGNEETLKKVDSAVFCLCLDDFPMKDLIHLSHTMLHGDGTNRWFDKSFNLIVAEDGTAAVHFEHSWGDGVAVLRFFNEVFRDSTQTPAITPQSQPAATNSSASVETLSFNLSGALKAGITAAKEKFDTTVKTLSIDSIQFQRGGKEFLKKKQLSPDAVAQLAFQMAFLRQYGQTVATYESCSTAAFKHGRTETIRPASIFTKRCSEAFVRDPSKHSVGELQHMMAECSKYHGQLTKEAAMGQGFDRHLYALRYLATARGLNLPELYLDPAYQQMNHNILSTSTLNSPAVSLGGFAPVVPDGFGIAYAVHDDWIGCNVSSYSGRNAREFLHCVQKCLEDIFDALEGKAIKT
The experiment in a line: Tested against neonatal rat cardiac myocyte carnitine palmitoyltransferase 2.

For series [3], the target named is T3, Carnitine O-palmitoyltransferase 1, muscle isoform (Rattus norvegicus, UniProt Q63704).
T3 sequence (Q63704 whole entry): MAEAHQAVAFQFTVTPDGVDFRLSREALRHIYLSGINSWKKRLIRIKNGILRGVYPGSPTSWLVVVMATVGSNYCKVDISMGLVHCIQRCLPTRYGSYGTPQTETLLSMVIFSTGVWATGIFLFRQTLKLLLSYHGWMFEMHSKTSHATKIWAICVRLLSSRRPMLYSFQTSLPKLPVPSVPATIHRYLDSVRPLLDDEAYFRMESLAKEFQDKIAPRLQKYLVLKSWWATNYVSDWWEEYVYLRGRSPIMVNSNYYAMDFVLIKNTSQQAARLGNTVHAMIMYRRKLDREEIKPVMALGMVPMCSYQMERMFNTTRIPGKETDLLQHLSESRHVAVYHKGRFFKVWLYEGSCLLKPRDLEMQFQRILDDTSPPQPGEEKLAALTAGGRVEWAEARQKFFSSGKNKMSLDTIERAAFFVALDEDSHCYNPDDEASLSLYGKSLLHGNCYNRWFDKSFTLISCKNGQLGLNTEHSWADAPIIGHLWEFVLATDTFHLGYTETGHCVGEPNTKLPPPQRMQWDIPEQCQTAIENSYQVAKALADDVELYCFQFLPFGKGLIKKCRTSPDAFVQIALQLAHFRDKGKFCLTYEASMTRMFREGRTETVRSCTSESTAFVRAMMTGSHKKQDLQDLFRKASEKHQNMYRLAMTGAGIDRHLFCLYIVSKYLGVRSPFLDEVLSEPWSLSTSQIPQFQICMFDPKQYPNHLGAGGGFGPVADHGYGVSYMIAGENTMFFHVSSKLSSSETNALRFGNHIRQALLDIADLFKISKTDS
The series is described as follows: Tested against neonatal rat cardiac myocyte carnitine palmitoyltransferase 1.

The target of series [4] is T3, Carnitine O-palmitoyltransferase 1, muscle isoform. The series is described as follows: Tested against neonatal rat cardiac myocyte carnitine palmitoyltransferase 1; no effect.
Substrate in series [5]: C[N+](C)(C)C[C@H](O)CC(=O)[O-]
The experiment in a line: (§1) Kinetic constants tested against pigeon breast carnitine acyltransferase. Particulars: Columba livia; call rule not given here. In a few lines:
(§2)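 Purified pigeon breast CAT, 25 °C, 1 mL. Reverse: 100 mM MOPS, 5 mM EDTA, 0.25 mM CoASH; started with varying D,L-acetylcarnitine; read at 232 nm. Inhibitor at 0, 5.00 or 10.00 mM final; points mean of 2–5 determinations; nonlinear regression fit.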

Substrate in series [6]: C[N+](C)(C)CC(N)CC(=O)[O-]
The series is described as §1. Particulars: Columba livia. In a few lines:
as §2

Regarding `CC(=O)NC(CC(=O)[O-])C[N+](C)(C)C` (configuration not stated), in series [1], the inhibition (usually the share of the control response that was lost under treatment) was determined as 15%.
Turning to `C[N+](C)(C)C[C@H](O)CC(=O)[O-]` [LEVOCARNITINE], the Ki in series [2] and in series [3] was 0.1 mM in each case.
On to `CC(C)(C)CC(O)CC(=O)O` (configuration not stated), for which the Ki (as a rule, a dissociation constant, usually derived from enzyme kinetics or from competition with a known ligand) was 2.8 mM in series [2] and 3.6 mM in series [3].
On to `CC(C)(C)CC(N)CC(=O)O` (configuration not stated), for which the values for the inhibition constant (Ki) result in series [4] and in series [2] were “Not Active” and 20 mM, respectively.
Regarding `CC(C)(C)C[C@@H](O)CC(=O)O`, the Ki in series [2] came out at 6.7 mM.
The molecule `C[N+](C)(C)CC(N)CC(=O)[O-]` (configuration not stated) yielded an inhibition in series [1] of 64%.
Take `CC(C)(C)C[C@H](O)CC(=O)O`: the Ki in series [2] was determined as 2.2 mM.

B1: Carnitine O-acetyltransferase (Homo sapiens), P43155 (protein)
chain: MLAFAARTVVKPLGFLKPFSLMKASSRFKAHQDALPRLPVPPLQQSLDHYLKALQPIVSEEEWAHTKQLVDEFQASGGVGERLQKGLERRARKTENWLSEWWLKTAYLQYRQPVVIYSSPGVMLPKQDFVDLQGQLRFAAKLIEGVLDFKVMIDNETLPVEYLGGKPLCMNQYYQILSSCRVPGPKQDTVSNFSKTKKPPTHITVVHNYQFFELDVYHSDGTPLTADQIFVQLEKIWNSSLQTNKEPVGILTSNHRNSWAKAYNTLIKDKVNRDSVRSIQKSIFTVCLDATMPRVSEDVYRSHVAGQMLHGGGSRLNSGNRWFDKTLQFIVAEDGSCGLVYEHAAAEGPPIVTLLDYVIEYTKKPELVRSPLVPLPMPKKLRFNITPEIKSDIEKAKQNLSIMIQDLDITVMVFHHFGKDFPKSEKLSPDAFIQMALQLAYYRIYGQACATYESASLRMFHLGRTDTIRSASMDSLTFVKAMDDSSVTEHQKVELLRKAVQAHRGYTDRAIRGEAFDRHLLGLKLQAIEDLVSMPDIFMDTSYAIAMHFHLSTSQVPAKTDCVMFFGPVVPDGYGVCYNPMEAHINFSLSAYNSCAETNAARLAHYLEKALLDMRALLQSHPRAKL
As for B1, the figures for the Michaelis-Menten constant (Km) in series [5] and in series [6] were 300 µM and 3.8 mM, respectively.
